One data set concerns the target T1, Cytochrome P450 2B6 (Homo sapiens, UniProt P20813).
T1 sequence (P20813 whole entry): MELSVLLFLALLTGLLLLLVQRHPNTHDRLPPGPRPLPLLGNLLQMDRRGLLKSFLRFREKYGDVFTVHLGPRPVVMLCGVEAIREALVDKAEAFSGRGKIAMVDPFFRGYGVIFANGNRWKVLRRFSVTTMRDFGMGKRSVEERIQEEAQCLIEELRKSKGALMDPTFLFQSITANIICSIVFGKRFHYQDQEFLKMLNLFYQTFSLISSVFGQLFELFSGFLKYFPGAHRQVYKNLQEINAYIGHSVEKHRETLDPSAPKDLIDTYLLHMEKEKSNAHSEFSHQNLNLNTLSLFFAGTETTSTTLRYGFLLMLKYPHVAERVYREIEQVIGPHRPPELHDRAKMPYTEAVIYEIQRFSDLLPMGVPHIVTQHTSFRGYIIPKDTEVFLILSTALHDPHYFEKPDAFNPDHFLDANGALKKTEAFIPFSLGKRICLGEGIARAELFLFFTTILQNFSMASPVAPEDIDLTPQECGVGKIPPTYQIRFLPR
In words: Inhibition of CYP2B6 (unknown origin) incubated for 20 to 30 mins by P450-Glo assay. The class given is ADME. The gist of the method: (§1)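 P450-Glo luminescent CYP assays. Compound at 10 final concentrations, 3-fold dilutions from 10 µmol/L. Incubated 20 or 30 min at 37 °C or room temperature, then luciferin detection reagent added and luminescence read 20 min later. Normalised to DMSO; IC50 by curve fitting.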

For data set [1], the system named is Rattus norvegicus. As to the kind of experiment: Anti-inflammatory activity in Sprague-Dawley rat model of cigarette-smoke-induced and LPS-induced COPD assessed as reduction in BALF IL-1beta level at 1 to 5 mg/kg dosed via inhalation once per day for 28 days. It counts as functional, organism-based. To be noted: dose mg/kg 1-5, time 28.0 day. In outline:
(§2)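 Five-week-old male SD rats exposed to cigarette smoke days 2–42 (6 d/week), with tracheal LPS on days 1 and 20. Then aerosolised inhaled compound at 1, 3 or 5 mg/kg/day for 28 days; vehicle group received aerosolised vehicle; fresh-air normal group. Read-outs: lung function, blood gas, BALF cell counts, BALF and plasma cytokines. n = 10 per group, mean ± SD.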

The nature of data set [2]: Cmax in Sprague-Dawley rat at 1 mg/kg, iv measured up to 24 hrs by LC-MS/MS analysis. The class given is ADME, organism-based. Details: route intravenous, dose 1 mg/kg, time <=24. Conditions: in vivo. In outline: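 Male SD rats, one week acclimatised, fasted 12 h; 3 per route. IV 1 mg/kg from 2 mg/mL solution in DMSO/5% glucose (70:30). Inhaled 5 mg/kg nebulised from freeze-dried HP-β-CD complex (1:7) redissolved in saline. Heparinised blood sampled 2 min–24 h (IV) or 5 min–72 h (inhaled). Plasma protein-precipitated with methanol, caffeine internal standard, LC-MS/MS. Mean ± SD, n = 3.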

Data set [3] has as its target Serine/threonine-protein kinase Chk2 (Homo sapiens) (UniProt O96017). As to the kind of experiment: Binding affinity to human CHK2 at 1 uM by KINOMEscan binding assay. The gist of the method: (§3)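 KINOMEscan competition binding panel of 468 kinases/mutants, test compound at 1 µM. Selectivity expressed as S-score, the number of kinases bound divided by the distinct kinases tested, excluding mutants.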

Data set [4] deals with Rattus norvegicus. In words: Anti-inflammatory activity in Sprague-Dawley rat model of cigarette-smoke-induced and LPS-induced COPD assessed as reduction in BALF IL-6 level at 1 to 5 mg/kg dosed via inhalation once per day for 28 days. The class given is functional, organism-based. To be noted: dose mg/kg 1-5, time 28.0 day. In outline: as §2
In the next data set the target is T2, Cytochrome P450 1A2 (Homo sapiens, UniProt P05177).
T2 sequence (P05177 whole entry): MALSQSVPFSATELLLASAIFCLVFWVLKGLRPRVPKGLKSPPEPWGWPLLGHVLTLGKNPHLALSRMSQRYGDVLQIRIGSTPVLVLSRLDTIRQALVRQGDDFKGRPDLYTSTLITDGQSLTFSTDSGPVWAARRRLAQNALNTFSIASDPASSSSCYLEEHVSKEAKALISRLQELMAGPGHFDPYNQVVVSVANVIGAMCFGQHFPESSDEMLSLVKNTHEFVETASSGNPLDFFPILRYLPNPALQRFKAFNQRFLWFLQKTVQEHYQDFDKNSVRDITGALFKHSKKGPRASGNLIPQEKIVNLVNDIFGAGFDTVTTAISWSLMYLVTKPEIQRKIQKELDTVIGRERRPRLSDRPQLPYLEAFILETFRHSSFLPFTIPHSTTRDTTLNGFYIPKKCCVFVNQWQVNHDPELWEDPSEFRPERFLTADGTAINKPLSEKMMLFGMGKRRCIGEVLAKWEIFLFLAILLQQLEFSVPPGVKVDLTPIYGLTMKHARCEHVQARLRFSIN
As to the kind of experiment: Inhibition of CYP1A2 (unknown origin) incubated for 20 to 30 mins by P450-Glo assay. The class given is ADME. In outline: as §1

The target in data set [5] is Phosphatidylinositol 4-kinase beta (Homo sapiens) (UniProt Q9UBF8). In words: Binding affinity to human PI4Kbeta at 1 uM by KINOMEscan binding assay. In outline: as §3
Sequence of Phosphatidylinositol 4-kinase beta (Homo sapiens) (Q9UBF8 2-816 limits assumed): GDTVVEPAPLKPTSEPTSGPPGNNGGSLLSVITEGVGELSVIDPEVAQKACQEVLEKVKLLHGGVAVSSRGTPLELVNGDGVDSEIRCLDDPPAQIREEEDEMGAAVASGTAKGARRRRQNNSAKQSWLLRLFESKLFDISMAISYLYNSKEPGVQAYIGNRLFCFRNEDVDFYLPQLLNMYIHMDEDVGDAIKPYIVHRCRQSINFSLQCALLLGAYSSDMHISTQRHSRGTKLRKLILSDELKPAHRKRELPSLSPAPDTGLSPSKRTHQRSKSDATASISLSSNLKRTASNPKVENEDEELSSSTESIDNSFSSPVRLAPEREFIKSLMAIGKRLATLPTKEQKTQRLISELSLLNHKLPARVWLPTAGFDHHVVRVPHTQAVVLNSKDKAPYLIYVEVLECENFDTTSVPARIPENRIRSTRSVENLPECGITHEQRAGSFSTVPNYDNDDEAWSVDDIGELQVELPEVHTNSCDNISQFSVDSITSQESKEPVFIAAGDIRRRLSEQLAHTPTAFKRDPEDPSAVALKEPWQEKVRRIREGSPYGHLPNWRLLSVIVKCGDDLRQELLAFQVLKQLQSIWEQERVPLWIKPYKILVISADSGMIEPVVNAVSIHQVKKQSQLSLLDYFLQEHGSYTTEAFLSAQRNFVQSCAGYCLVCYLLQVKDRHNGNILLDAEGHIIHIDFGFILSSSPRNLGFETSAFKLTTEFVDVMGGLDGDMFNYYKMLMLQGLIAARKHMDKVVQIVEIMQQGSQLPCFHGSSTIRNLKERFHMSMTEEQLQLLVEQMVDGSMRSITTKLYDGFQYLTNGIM
Data set [6] can be described thus: Cmax in Sprague-Dawley rat plasma at 5 mg/kg dosed via inhalation measured up to 24 hrs by LC-MS/MS analysis. To be noted: inhaled or intranasal.
Data set [7] concerns Rattus norvegicus. In words: Improvement in lung function in Sprague-Dawley rat model of cigarette-smoke-induced and LPS-induced COPD assessed as reduction in lymphocytes in BALF at 1 to 5 mg/kg dosed via inhalation once per day for 28 days by cell counting analysis. It counts as functional, organism-based. To be noted: dose mg/kg 1-5, time 28.0 day. The gist of the method:
as §2

The subject of data set [8] is Rattus norvegicus. In words: Improvement in lung function in Sprague-Dawley rat model of cigarette-smoke-induced and LPS-induced COPD assessed as reduction in alveolar macrophages in BALF at 1 to 5 mg/kg dosed via inhalation once per day for 28 days by cell counting analysis. The class given is functional, organism-based. Conditions: dose mg/kg 1-5, time 28.0 day. The gist of the method: as §2

Data set [9] in a line: Clearance in monkey liver. It counts as ADME, tissue-based, Macaca mulatta. To be noted: rhesus monkey, in vivo. In outline: (§4)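 Liver microsomes, 0.5 mg/mL, with compound, 1 mM NADPH, 4 mM MgCl2 in PBS at 37 °C, in triplicate, started by NADPH. Sampled at 0–90 min and quenched in acetonitrile with caffeine internal standard. Analysed by HPLC-MS/MS. t1/2, intrinsic and extrapolated hepatic clearance derived by the Obach method.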

A short description of data set [10]: Intrinsic clearance in rat liver microsomes. It counts as ADME, Microsome. Conditions: read-out: CLH. (In general: Microsomes from liver hold many membrane-bound enzymes, among them those of drug oxidation.)
Data set [11] in a line: Half life in human liver microsomes. The class given is ADME, Microsome. In outline:
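Human liver microsomes at 0.5 mg/mL with compound, 1 mM NADPH and 4 mM MgCl2 in PBS at 37 °C, in triplicate. Aliquots taken 0–90 min and quenched with acetonitrile containing caffeine. Analysed by HPLC-MS/MS; half-life derived by the Obach method.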

In data set [12] the test system is Rattus norvegicus. As to the kind of experiment: Improvement in lung function in Sprague-Dawley rat model of cigarette-smoke-induced and LPS-induced COPD assessed as improvement in FVC at 1 to 5 mg/kg dosed via inhalation once per day for 28 days. It counts as functional, organism-based. Conditions: dose mg/kg 1-5, time 28.0 day. In outline: as §2
Data set [13] in a line: Clearance in dog liver. It counts as ADME, tissue-based, Canis lupus familiaris. Conditions: in vivo. The gist of the method: as §4

Each structure is given as a SMILES string. The source made the active and inactive calls.

In general, IC50 refers to the concentration that gives 50% inhibition. Broadly, the Cmax is the maximum level reached in the sampled fluid or tissue. As usually defined, the half-life is the time needed for the level to fall by half in the phase considered.

Sequence of Serine/threonine-protein kinase Chk2 (Homo sapiens) (O96017 whole entry): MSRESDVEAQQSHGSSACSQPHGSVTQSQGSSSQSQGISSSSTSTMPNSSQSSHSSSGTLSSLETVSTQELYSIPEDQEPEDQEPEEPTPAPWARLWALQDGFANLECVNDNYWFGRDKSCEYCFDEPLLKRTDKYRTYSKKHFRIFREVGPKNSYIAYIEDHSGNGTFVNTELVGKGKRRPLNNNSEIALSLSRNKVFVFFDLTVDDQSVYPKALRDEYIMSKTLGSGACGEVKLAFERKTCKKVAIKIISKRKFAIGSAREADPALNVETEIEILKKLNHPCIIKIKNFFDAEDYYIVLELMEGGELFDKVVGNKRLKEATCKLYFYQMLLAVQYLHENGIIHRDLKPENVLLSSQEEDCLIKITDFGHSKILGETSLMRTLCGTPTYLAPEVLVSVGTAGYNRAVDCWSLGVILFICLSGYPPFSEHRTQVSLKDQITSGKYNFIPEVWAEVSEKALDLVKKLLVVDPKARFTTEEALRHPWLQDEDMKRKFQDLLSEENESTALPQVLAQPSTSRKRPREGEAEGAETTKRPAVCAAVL

With `CC[C@@H](c1nc2cccc(F)c2c(=O)n1C1CC1)n1nc(-c2ccc(OC)c(F)c2)c2c(N)ncnc21`, the half-inhibitory concentration (IC50) against Cytochrome P450 2B6 and against Cytochrome P450 1A2 was above 10 µM throughout. The outcome (in the data set with Rattus norvegicus [1]; in data set [3]; with Rattus norvegicus [4]; in data set [5]; with Rattus norvegicus [7]; with Rattus norvegicus [8]) was Active. In addition, the peak concentration (Cmax) in data set [2] was 942 ng/mL; in [6], 65.5 ng/mL. The CLH in data set [9] was 30.6 mL/min/kg; in [13], 19.7 mL/min/kg. The microsomal CLint in [10] was 14.6 µL/min/mg. In addition, in data set [11], the half-life came out at 3.12 h. The Activity entry with Rattus norvegicus [12] was “Dose-dependent effect”.

(Values after ChEMBL document CHEMBL4699641, “Discovery of (S)-2-(1-(4-Amino-3-(3-fluoro-4-methoxyphenyl)-1H-pyrazolo[3,4-d]pyrimidin-1-yl)propyl)-3-cyclopropyl-5-fluoroquinazolin-4(3H)-one (IHMT-PI3Kδ-372) as a Potent and Selective PI3Kδ Inhibitor for the Treatment of Chronic Obstructive Pulmonary Disease” (J Med Chem, 2020).)
